From ChEMBL document CHEMBL2093137, “WHO-TDR NTD Screening”
≈ marks a conversion by molar mass, not a printed value.

What was measured:
[1] = WHO-TDR: Cytotoxicity; assay type: toxicity, cell-based; conditions: human, MRC5 cells
Plasmodium falciparum K1 = test: WHO-TDR: Malaria; assay type: functional, organism-based, Homo sapiens; conditions: Erythrocyte
Outline: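 Whole-organism screen of a 10,000-compound diverse library from Life Chemicals, filtered for drug-likeness and reactive groups, against intra-erythrocytic Plasmodium falciparum K1 strain in human red blood cells. The assay followed previously published standard procedures, with a reference drug as positive control. Antiplasmodial potency is reported as IC50.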

Trypanosoma cruzi = test: WHO-TDR: Chagas disease; assay type: functional, organism-based, Homo sapiens; conditions: MRC5
Outline: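 A diverse library of 10,000 compounds from Life Chemicals, filtered for drug-likeness and reactive groups, was screened against intracellular amastigotes of Trypanosoma cruzi Tulahuen CL2 beta-galactosidase strain. The parasites were grown in MRC-5SV2 human lung fibroblast host cells, and a reference drug served as positive control under previously published standard procedures. Antiparasitic potency is given as IC50.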

[2] = system: Trypanosoma brucei brucei; test: WHO-TDR: Human African Trypanosomiasis (HAT); assay type: functional, organism-based; conditions: Squib-427
Outline: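 Whole-organism screen of a 10,000-compound diverse library from Life Chemicals, filtered for drug-likeness and reactive groups, against bloodstream forms of Trypanosoma brucei Squib 427 strain. The assay followed previously published standard procedures, with reference drugs as positive controls. Antiparasitic potency is reported as IC50.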

Leishmania infantum = test: WHO-TDR: Leishmaniasis; assay type: functional, organism-based, Mus musculus; conditions: Macrophage
Outline: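 Whole-organism screen of a 10,000-compound diverse library from Life Chemicals, filtered for drug-likeness and reactive groups, against intracellular amastigotes of Leishmania infantum MHOM/MA(BE)/67 in murine peritoneal macrophage host cells. The assay followed previously published standard procedures, with a reference drug as positive control. Antiparasitic potency is reported as IC50.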

Schistosoma mansoni = test: WHO-TDR: Schistosomiasis; assay type: functional; set-up: concentration or dose not given beside the values
Outline: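 Larval and/or adult Schistosoma mansoni (Puerto Rican strain) were tested whole against 10,000 diverse compounds from Life Chemicals. The procedure was a previously published standard one, using a reference drug as positive control. Results are expressed as percent inhibition and IC50.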

Brugia malayi = test: WHO-TDR: Lymphatic Filariasis; assay type: functional; set-up: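 tested at 10 µM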
Outline: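 Percent inhibition and IC50 describe activity against Brugia malayi microfilariae in a whole-organism screen. The screen used previously published standard procedures with reference drugs as positive controls. Compounds came from a diverse Life Chemicals library of 10,000, filtered for drug-likeness and reactive groups.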

Onchocerca ochengi = test: WHO-TDR: Onchocerciasis; assay type: functional; set-up: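 at 12.5 µM on microfilariae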
Outline: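 Onchocerca ochengi or Onchocerca lienalis, animal pathogens used as surrogates for the human parasite, were screened as whole microfilariae against a 10,000-compound diverse library from Life Chemicals. The reported measures of activity are percent inhibition and IC50.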

Structure (SMILES) | IC50 (Plasmodium falciparum K1) [µg/mL] | IC50 [2] [µg/mL] | IC50 (Leishmania infantum) [µg/mL] | IC50 [1] [µg/mL] | IC50 (Trypanosoma cruzi) [µg/mL] | % Inhibition (Schistosoma mansoni) [%] | % Inhibition (Brugia malayi) [%] | % Inhibition (Onchocerca ochengi) [%]
Cc1nc2c(ccc3nc(Nc4nc5ccc(C(C)C)cc5s4)sc32)s1 | 3.97 (≈ 10 µM) | 0.385 (≈ 0.971 µM) | 0.385 (≈ 0.971 µM) | 3.59 (≈ 9.04 µM) | 4.11 (≈ 10.4 µM) | 0 | 25 | –
Cc1c(C(=O)N2CCC(C)CC2)sc2nc(-c3ccc(F)cc3)cn12 | > 10.7 | 0.422 (≈ 1.18 µM) | > 10.7 | > 10.7 | > 10.7 | 0 | 0 | –
Cc1cc2cc(CNC(=O)CC(c3ccccc3)c3ccccc3)ccc2[nH]1 | > 11.1 | 3.37 (≈ 9.14 µM) | > 11.1 | > 11.1 | 0.391 (≈ 1.06 µM) | 0 | 0 | –
CC(=O)NCCNc1ccc(Nc2cc(C)ccn2)nn1 | 5.28 (≈ 18.4 µM) | > 8.59 | > 8.59 | 6.36 (≈ 22.2 µM) | > 8.59 | – | 0 | 100
O=S(=O)(NCCNc1ccc(Nc2ccccn2)nn1)c1ccccc1C(F)(F)F | 4.71 (≈ 10.7 µM) | 4.31 (≈ 9.83 µM) | > 13.2 | 5.08 (≈ 11.6 µM) | > 13.2 | – | 25 | 100
CCCCOc1ccc(C(=O)N2CCN(c3ccc(Nc4cccnc4)nn3)CC2)cc1 | 1.69 (≈ 3.91 µM) | 11.9 (≈ 27.5 µM) | 0.42 (≈ 0.971 µM) | > 13 | 3.45 (≈ 7.98 µM) | – | 0 | 100
CC(C)(C)c1ccc(C(=O)N2CCN(c3ccc(Nc4ccncc4)nn3)CC2)cc1 | 3.68 (≈ 8.84 µM) | 4 (≈ 9.6 µM) | 4.04 (≈ 9.71 µM) | 3.49 (≈ 8.39 µM) | 4.1 (≈ 9.85 µM) | – | 0 | 100
O=S(=O)(c1ccccc1)N1CCN(c2ccc(Nc3ccncc3)nn2)CC1 | > 11.9 | > 11.9 | 0.385 (≈ 0.971 µM) | > 11.9 | > 11.9 | – | 0 | 0
Cc1cc(C)c(S(=O)(=O)N2CCN(c3ccc(Nc4ccncc4)nn3)CC2)cc1C | 0.473 (≈ 1.08 µM) | 3.61 (≈ 8.23 µM) | 4.26 (≈ 9.71 µM) | 1.94 (≈ 4.43 µM) | 0.782 (≈ 1.78 µM) | – | 0 | 0
O=S(=O)(c1cccc(Cl)c1)N1CCN(c2ccc(Nc3ccncc3)nn2)CC1 | 5.77 (≈ 13.4 µM) | 4.24 (≈ 9.83 µM) | > 12.9 | 12.9 (≈ 30 µM) | 3.98 (≈ 9.24 µM) | – | 0 | 100
COc1cc(NCCNC(=O)C(C)C)nc(OC)n1 | > 8.05 | > 8.05 | 0.261 (≈ 0.973 µM) | > 8.05 | > 8.05 | – | 0 | 0
CCCCOc1ccc(C(=O)N2CCN(c3cc(OC)nc(OC)n3)CC2)cc1 | > 12 | > 12 | > 12 | > 12 | > 12 | – | 0 | 100
COc1ccc(C(=O)Nc2ccc(SCC(=O)N3CCCC3)nn2)c(OC)c1 | > 12.1 | > 12.1 | > 12.1 | > 12.1 | > 12.1 | – | 0 | 100
O=C(CCc1csc(NC(=O)c2ccco2)n1)NCCc1c[nH]c2ccccc12 | > 12.3 | > 12.3 | > 12.3 | 3.18 (≈ 7.78 µM) | 5.75 (≈ 14.1 µM) | – | 0 | 100

More lines, main results first:

IC50 (Plasmodium falciparum K1) [µg/mL] | IC50 [2] [µg/mL] | IC50 (Leishmania infantum) [µg/mL] | Structure (SMILES) | IC50 [1] [µg/mL] | IC50 (Trypanosoma cruzi) [µg/mL] | % Inhibition (Schistosoma mansoni) [%] | % Inhibition (Brugia malayi) [%] | % Inhibition (Onchocerca ochengi) [%]
> 10.2 | > 10.2 | > 10.2 | COc1cccc2sc(Nc3nc(-c4ccncc4)cs3)nc12 | 4.5 (≈ 13.2 µM) | 0.132 (≈ 0.388 µM) | 0 | 25 | –
4.49 (≈ 13.9 µM) | 0.163 (≈ 0.506 µM) | > 9.67 | CCOc1ccccc1C(=O)NCc1ccc2c(c1)cc(C)n2C | 4.26 (≈ 13.2 µM) | 0.057 (≈ 0.177 µM) | 0 | 0 | –
> 8.89 | > 8.89 | > 8.89 | Cc1cc2cc(CNC(=O)c3ccccc3F)ccc2n1C | > 8.89 | 0.181 (≈ 0.609 µM) | 0 | 0 | –
> 10.7 | 3.39 (≈ 9.49 µM) | > 10.7 | Cc1cc2cc(CNC(=O)c3ccccc3Br)ccc2n1C | > 10.7 | 0.487 (≈ 1.36 µM) | 0 | 0 | –
> 10.5 | > 10.5 | > 10.5 | CCC(Sc1ccc(NC(=O)c2cccc(F)c2)nn1)C(=O)OC (stereo not given) | 9.15 (≈ 26.2 µM) | > 10.5 | – | 0 | 100
> 13.2 | > 13.2 | 4.28 (≈ 9.71 µM) | COc1ccc(C)cc1S(=O)(=O)N1CCN(c2ccc(Nc3cccnc3)nn2)CC1 | 10.3 (≈ 23.4 µM) | 3.89 (≈ 8.83 µM) | – | 0 | 100
> 11.3 | > 11.3 | > 11.3 | COc1cc(N2CCN(C(=O)Nc3cccc(Cl)c3)CC2)nc(OC)n1 | > 11.3 | > 11.3 | – | 0 | 100
> 12.5 | > 12.5 | > 12.5 | Cc1nc2sc(C)c(C)n2c(=O)c1NC(=O)CC(c1ccccc1)c1ccccc1 | > 12.5 | > 12.5 | – | 0 | 100
> 10.8 | > 10.8 | 0.348 (≈ 0.971 µM) | CCOc1ncccc1C(=O)Nc1c(C)nc2sc(C)c(C)n2c1=O | > 10.8 | > 10.8 | – | 0 | 0
> 11.8 | > 11.8 | 0.383 (≈ 0.971 µM) | Cc1cc(=O)n2c(-c3cccc(NC(=O)Nc4ccc(F)cc4)c3)csc2n1 | > 11.8 | > 11.8 | – | 0 | 0
> 12.2 | 4.04 (≈ 9.95 µM) | 0.395 (≈ 0.972 µM) | COc1ccc(NC(=O)Nc2cccc(-c3csc4nc(C)cc(=O)n34)c2)cc1 | > 12.2 | > 12.2 | – | 0 | 0
> 11.9 | 4.05 (≈ 10.2 µM) | > 11.9 | Cc1nc2scc(-c3cccc(NC(=O)NC4CCCCC4)c3)n2c(=O)c1C | > 11.9 | 3.54 (≈ 8.93 µM) | – | 0 | 100
> 10.5 | > 10.5 | > 10.5 | Cc1nc2scc(-c3cccc(NS(C)(=O)=O)c3)n2c(=O)c1C | > 10.5 | > 10.5 | – | 0 | 100
> 12.9 | > 12.9 | 0.418 (≈ 0.971 µM) | Cc1noc(C)c1S(=O)(=O)Nc1cccc(-c2csc3nc(C)c(C)c(=O)n23)c1 | > 12.9 | > 12.9 | – | 0 | 0
> 8.68 | > 8.68 | > 8.68 | COc1ccc(CC(=O)Nc2ccc(SC)nn2)cc1 | > 8.68 | > 8.68 | – | 0 | 100
> 12.4 | > 12.4 | > 12.4 | COc1ccccc1CNC(=O)CCc1csc(NC(=O)c2ccc(F)cc2)n1 | > 12.4 | > 12.4 | – | 0 | 100
> 12.5 | 4.19 (≈ 10.1 µM) | 5.26 (≈ 12.7 µM) | COc1ccccc1CCNC(=O)CCc1csc(NC(=O)c2cccs2)n1 | 5.79 (≈ 13.9 µM) | 3.8 (≈ 9.15 µM) | – | 0 | 100
> 12.1 | 4.15 (≈ 10.3 µM) | 12.1 (≈ 30 µM) | CSc1ccccc1NC(=O)CCc1csc(NC(=O)c2cccs2)n1 | > 12.1 | 5.38 (≈ 13.3 µM) | – | 0 | 100
> 12.4 | > 12.4 | 4.03 (≈ 9.71 µM) | O=C(CCc1csc(NC(=O)c2cccs2)n1)Nc1nc2ccccc2s1 | > 12.4 | > 12.4 | – | 0 | 100
> 11.3 | > 11.3 | > 11.3 | O=C(CCc1csc(NC(=O)c2ccco2)n1)Nc1ccc(Cl)cc1 | > 11.3 | 3.67 (≈ 9.77 µM) | – | 0 | 100
> 12.4 | > 12.4 | 0.843 (≈ 2.04 µM) | Cc1cccc2sc(NC(=O)CCc3csc(NC(=O)c4ccco4)n3)nc12 | > 12.4 | > 12.4 | – | 0 | 100
